In ChEMBL document CHEMBL4732053, “Design, synthesis and structure-activity relationship study of novel urea compounds as FGFR1 inhibitors to treat metastatic triple-negative breast cancer” (Eur J Med Chem, 2021):

How the values were obtained:
MDA-MB-231 = assay: Cytotoxicity against human MDA-MB-231 cells assessed as reduction in cell viability incubated for 48 hrs by MTT assay; format: functional, cell-based; settings: MDA-MB-231, 48 h
In short: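 MTT assay in MDA-MB-231 cells grown in DMEM with 10% heat-inactivated FBS at 37 °C and 5% CO2. Cells were seeded at 8000 per well, left 24 h, then exposed for 48 h to 0–25 μM in DMEM with 2% FBS (final DMSO 0.1%). MTT (0.5 mg/mL) was added for 2 h, formazan was dissolved in DMSO and read at 570 nm. Runs were in triplicate and IC50 was derived from the curves.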

[1] = molecular target: Sodium-dependent dopamine transporter (Homo sapiens, UniProt Q01959); assay: Inhibition of DAT (unknown origin)
[2] = molecular target: DAT (sodium-dependent dopamine transporter) (Homo sapiens, UniProt Q01959); assay: Inhibition of DAT (unknown origin) at 10 uM relative to control
In short: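 Primary radioligand-binding screen by the NIMH Psychoactive Drug Screening Program. Each compound was tested at a final concentration of 10 μM in triplicate or quadruplicate, and % inhibition was recorded. Data are mean ± SEM of four independent experiments. Compounds reaching at least 50% antagonist activity went on to secondary dose-response assays.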

[3] = Metabolic stability in Sprague-Dawley rat liver microsomes assessed as parent compound remaining in presence of NADPH measured up to 60 mins by LC-MS/MS analysis; format: ADME, Microsome; settings: 1 h
In short: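 Pooled male Sprague-Dawley rat liver microsomes (6.2% mixture in potassium phosphate buffer) were used with an NADPH regenerating system. Compound, diluted to 5 μM before mixing, was prewarmed 10 min at 37 °C, then incubated with microsomes at 37 °C with shaking. Samples taken at 0, 5, 15, 30 and 60 min were quenched in ice-cold acetonitrile and centrifuged. Analysis was by LC-MS/MS, giving % remaining versus T0 from peak area ratios. Three independent experiments in triplicate.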

Chain of DAT (sodium-dependent dopamine transporter) (Q01959 whole entry): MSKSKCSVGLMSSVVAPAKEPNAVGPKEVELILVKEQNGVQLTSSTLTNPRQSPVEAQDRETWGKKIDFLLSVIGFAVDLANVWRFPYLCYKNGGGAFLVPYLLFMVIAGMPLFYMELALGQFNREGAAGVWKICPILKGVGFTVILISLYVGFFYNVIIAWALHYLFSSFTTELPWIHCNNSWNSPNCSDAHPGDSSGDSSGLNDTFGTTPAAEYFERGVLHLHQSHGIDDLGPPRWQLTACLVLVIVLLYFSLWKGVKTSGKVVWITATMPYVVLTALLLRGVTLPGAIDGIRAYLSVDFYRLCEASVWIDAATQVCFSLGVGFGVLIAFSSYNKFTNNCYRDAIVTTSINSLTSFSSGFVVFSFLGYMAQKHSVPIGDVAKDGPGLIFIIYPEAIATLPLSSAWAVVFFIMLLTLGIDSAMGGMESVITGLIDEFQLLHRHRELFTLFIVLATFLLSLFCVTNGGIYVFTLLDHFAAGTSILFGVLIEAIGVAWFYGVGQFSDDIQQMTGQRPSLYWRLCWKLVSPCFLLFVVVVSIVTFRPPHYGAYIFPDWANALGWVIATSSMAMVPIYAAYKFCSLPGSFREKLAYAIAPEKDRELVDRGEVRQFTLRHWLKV
Chain of Sodium-dependent dopamine transporter (Q01959 whole entry): as above

| SMILES | IC50 (MDA-MB-231) | Ki [1] | inhibition at 10 µM [2] | Stabilty [3] |
| --- | --- | --- | --- | --- |
| Fc1ccc(C(CCCCOCc2ccc(Oc3ccc(Cl)cc3)cc2)c2ccc(F)cc2)cc1 | > 20 µM | – | – | – |
| O=C(NCCCCC(c1ccc(F)cc1)c1ccc(F)cc1)Nc1ccc([N+](=O)[O-])cc1 | 6.47 µM | – | – | – |
| CN(CCCCC(c1ccc(F)cc1)c1ccc(F)cc1)C(=O)Nc1ccc(Cl)c(C(F)(F)F)c1 | 6.02 µM | 0.998 µM | 73% | – |
| O=C(NCCCCC(c1ccc(F)cc1)c1ccc(F)cc1)Nc1ccc(Cl)c(C(F)(F)F)c1 | 3.15 µM | 0.0065 µM | 90% | Stable |
| Cc1ccc(NC(=O)NCCCCC(c2ccc(F)cc2)c2ccc(F)cc2)cc1C | > 20 µM | 0.08 µM | 79% | – |
| CN(CCCCC(c1ccc(F)cc1)c1ccc(F)cc1)C(=O)N(C)c1ccc(Cl)c(C(F)(F)F)c1 | > 20 µM | – | 26% | – |
| O=C(NCCCCCC(c1ccc(F)cc1)c1ccc(F)cc1)Nc1ccc(Cl)c(C(F)(F)F)c1 | 2.57 µM | 0.399 µM | 77% | – |
| Nc1ccc(NC(=O)NCCCCC(c2ccc(F)cc2)c2ccc(F)cc2)cc1 | > 20 µM | – | – | – |
| O=C(NCCCCC(c1ccc(OC(F)(F)F)cc1)c1ccc(OC(F)(F)F)cc1)Nc1ccc(Cl)c(C(F)(F)F)c1 | 1.69 µM | – | – | – |
| Nc1ccc(C(CCCCNC(=O)Nc2ccc(Cl)c(C(F)(F)F)c2)c2ccc(N)cc2)cc1 | 12.2 µM | – | – | – |
| O=C(Nc1ccc(Cl)c(C(F)(F)F)c1)OCCCCC(c1ccc(F)cc1)c1ccc(F)cc1 | 4.58 µM | – | 49% | – |
| O=C(NCCCCC(c1ccc(F)cc1)c1ccc(F)cc1)Nc1ccc(Cl)c([N+](=O)[O-])c1 | 4.06 µM | – | – | – |
| OC1(c2ccc(Cl)c(C(F)(F)F)c2)CCN(CCCC(c2ccc(F)cc2)c2ccc(F)cc2)CC1 [PENFLURIDOL] | 2.3 µM | – | – | – |
| O=C(NCCCCC(c1ccc(F)cc1)c1ccc(F)cc1)Nc1ccc(Cl)cc1C(F)(F)F | > 20 µM | – | 20% | – |
| O=C(CCCCC(c1ccc(F)cc1)c1ccc(F)cc1)Nc1ccc(Cl)c(C(F)(F)F)c1 | 11.4 µM | – | 33% | – |
| COc1ccc(C(CCCCNC(=O)Nc2ccc(Cl)c([N+](=O)[O-])c2)c2ccc(OC)cc2)cc1 | 3.99 µM | 0.144 µM | 64% | – |
| Cc1ccc(NC(=O)NCCCCC(c2ccc(F)cc2)c2ccc(F)cc2)cc1 | > 20 µM | – | – | – |
| O=C(NCCCCC(c1ccc(F)cc1)c1ccc(F)cc1)c1ccc(Cl)c(C(F)(F)F)c1 | 11.7 µM | 0.603 µM | 51% | – |
| O=C(NCCCCC(c1ccc(F)cc1)c1ccc(F)cc1)Nc1ccc(I)cc1 | 11.8 µM | – | 24% | – |
| Cc1ccc(C(CCCCNC(=O)Nc2ccc(Cl)c(C(F)(F)F)c2)c2ccc(C)cc2)cc1 | 2.51 µM | – | 38% | – |
| O=C(OCCCC(c1ccc(F)cc1)c1ccc(F)cc1)c1cc(Cl)c(OCc2ccccc2)c(Cl)c1 | > 20 µM | – | – | – |
| Cc1ccc(NC(=O)NCCCCN(c2ccc(F)cc2)c2ccc(F)cc2)cc1C | > 20 µM | – | – | – |
| O=C(NCCCCN(c1ccc(F)cc1)c1ccc(F)cc1)Nc1ccc(Cl)cc1 | > 20 µM | 0.405 µM | 68% | – |
| CC(=O)Nc1cc(NC(=O)NCCCCC(c2ccc(F)cc2)c2ccc(F)cc2)ccc1Cl | 9.12 µM | 0.609 µM | 76% | – |
| COC(=O)c1ccc(NC(=O)NCCCCC(c2ccc(F)cc2)c2ccc(F)cc2)cc1C(F)(F)F | 4.43 µM | – | – | – |
| O=C(NCCCCN(c1ccc(F)cc1)c1ccc(F)cc1)Nc1ccc(Cl)c(C(F)(F)F)c1 | 5.04 µM | 0.043 µM | 85% | – |
| CC(=O)Nc1ccc(C(CCCCNC(=O)Nc2ccc(Cl)c(C(F)(F)F)c2)c2ccc(NC(C)=O)cc2)cc1 | > 20 µM | – | – | – |

| SMILES | IC50 (MDA-MB-231) | Ki [1] | inhibition at 10 µM [2] | Stabilty [3] |
| --- | --- | --- | --- | --- |
| O=C(NCCCCC(c1ccc(F)cc1)c1ccc(F)cc1)Nc1cccc(C(F)(F)F)c1 | 3.38 µM | – | – | – |
| Cc1cccc(NC(=O)NCCCCC(c2ccc(F)cc2)c2ccc(F)cc2)c1 | > 20 µM | – | – | – |
| Fc1ccc(C(CCCCOC2COC(c3ccccc3)OC2)c2ccc(F)cc2)cc1 (centres undefined) | > 20 µM | – | – | – |
| O=C(Nc1ccc(Cl)c(C(F)(F)F)c1)N1CCC(=C(c2ccc(F)cc2)c2ccc(F)cc2)CC1 | 5.65 µM | – | – | – |
| CC(=O)Nc1ccc(NC(=O)NCCCCC(c2ccc(F)cc2)c2ccc(F)cc2)cc1 | > 20 µM | – | – | – |
| Fc1ccc(C(CCCCNC(=S)Nc2ccc(Cl)c(C(F)(F)F)c2)c2ccc(F)cc2)cc1 | 3.66 µM | – | – | – |
| O=C(NCCCCC(c1ccc(F)cc1)c1ccc(F)cc1)Nc1ccc(C(F)(F)F)cc1 | 2.78 µM | – | – | – |
| O=C(Nc1ccc(Cl)c(C(F)(F)F)c1)N1CCC(C(c2ccc(F)cc2)c2ccc(F)cc2)CC1 | 11.4 µM | 1.59 µM | 52% | – |
| O=C(NCCCCCc1ccc(F)cc1)Nc1ccc(Cl)c(C(F)(F)F)c1 | 5.44 µM | – | – | – |
| Nc1cc(NC(=O)NCCCCC(c2ccc(F)cc2)c2ccc(F)cc2)ccc1Cl | 9.24 µM | – | – | – |
| Fc1ccc(C(CCCCN(c2ccc(F)cc2)c2ccc(F)cc2)c2ccc(F)cc2)cc1 | > 20 µM | – | – | – |
| O=S(=O)(c1ccc(Cl)c(C(F)(F)F)c1)N1CCN(CCCCC(c2ccc(F)cc2)c2ccc(F)cc2)CC1 | > 20 µM | – | – | – |
| O=C(NCCCCC(c1ccc(F)cc1)c1ccc(F)cc1)Nc1cccc(Cl)c1 | 5.07 µM | – | – | – |
| O=C(NCCCCC(c1ccc(F)cc1)c1ccc(F)cc1)Nc1cccc([N+](=O)[O-])c1 | 3.79 µM | – | – | – |
| Cc1cc(Cl)ccc1NC(=O)NCCCCC(c1ccc(F)cc1)c1ccc(F)cc1 | > 20 µM | 0.118 µM | 58% | – |
| Cc1ccc(C(CCCCNC(=O)Nc2ccc(Cl)cc2)c2ccc(C)cc2)cc1 | 17.9 µM | 0.535 µM | 59% | – |
| O=C(Nc1ccc(Cl)c(C(F)(F)F)c1)N1CCC(CC(c2ccc(F)cc2)c2ccc(F)cc2)CC1 | 4.84 µM | – | 24% | – |
| O=C(NCCCCC(c1ccc([N+](=O)[O-])cc1)c1ccc([N+](=O)[O-])cc1)Nc1ccc(Cl)c(C(F)(F)F)c1 | 1.23 µM | – | – | – |
| O=C(NCCCCC(c1ccc(F)cc1)c1ccc(F)cc1)Nc1ccc(C(=O)O)c(C(F)(F)F)c1 | > 20 µM | – | – | – |
| O=C(NCCCCC(c1ccc(F)cc1)c1ccc(F)cc1)Nc1ccc([N+](=O)[O-])c(Cl)c1 | 3.47 µM | – | – | – |
| COc1ccc(C(CCCCNC(=O)Nc2ccc(Cl)c(C(F)(F)F)c2)c2ccc(OC)cc2)cc1 | 3.3 µM | 0.04 µM | 75% | – |
| O=C(NCCCCN(c1ccc(F)cc1)c1ccc(F)cc1)Nc1ccc(Br)cc1I | > 20 µM | – | – | – |
| O=C(NCCCCC(c1ccc(F)cc1)c1ccc(F)cc1)Nc1ccc(Br)cc1I | > 20 µM | – | – | – |
| O=C(NCCCC(c1ccc(F)cc1)c1ccc(F)cc1)Nc1ccc(Cl)c(C(F)(F)F)c1 | 3.5 µM | 0.141 µM | 86% | – |
| O=C(NCCCCN(c1ccc(F)cc1)c1ccc(F)cc1)Nc1ccc(I)cc1 | > 20 µM | – | – | – |
| O=C(NCCCCC(c1ccccc1)c1ccccc1)Nc1ccc(Cl)c(C(F)(F)F)c1 | 5.72 µM | – | – | – |
